Results gathered from unrelated publications.
Each line is one published result; the experiments were not run side by side.
Target: Acetylcholinesterase (ache, Electrophorus electricus, UniProt O42275)
Read-out: enzyme activity
Action: inhibitor
Method: Ellman

| Structure (SMILES) | IC50 |
| --- | --- |
| CC(C)(C)OC(=O)NC1CCCN(C(=O)C=Cc2ccccc2)C1 (stereo not shown) | 39.4 µM |
| CCN(CC)C(=O)Oc1ccc(CCC(=O)N2CCC(Cc3ccccc3)CC2)cc1OC | 9.3 µM |
| O=C(O)C(/C=C/c1c(Cl)cccc1Cl)=N\Nc1nc(-c2ccc(Cl)cc2)cs1 | 0.092 µM |
| CCN(C)C(=O)Oc1ccc(CCC(=O)N2CCC(Cc3ccccc3)CC2)cc1 | 6.1 µM |
| Cc1ccc(Cn2cc(COc3ccc(-c4nnc(-c5ccc(F)cc5)o4)cc3)nn2)cc1 | > 100 µM |
| CC(C)(C)OC(=O)NC1CCCN(C(=O)/C=C/c2ccccc2Br)C1 (stereo not shown) | 46.3 µM |
| COc1ccc(-c2nnc(-c3ccc(OCc4cn(Cc5ccccc5)nn4)cc3)o2)cc1 | > 100 µM |
| COc1cc(CCC(=O)N2CCC(Cc3ccccc3)CC2)ccc1OC(=O)N(C)C | 8.6 µM |
| CC(C)(C)OC(=O)NC1CCCN(C(=O)/C=C/c2ccccc2Cl)C1 (stereo not shown) | 19.7 µM |
| COc1ccc(-c2nnc(-c3ccc(OCc4cn(Cc5ccc(Cl)cc5)nn4)cc3)o2)cc1 | > 100 µM |
| CC(C)(C)OC(=O)NC1CCCN(C(=O)/C=C/c2cccc(Cl)c2)C1 (stereo not shown) | > 50 µM |
| CCN(CC)C(=O)Oc1ccc(/C=C/C(=O)NC2CCN(Cc3ccccc3)CC2)cc1 | 4.5 µM |
| Cc1ccc(Cn2cc(COc3ccc(-c4nnc(-c5ccc([N+](=O)[O-])cc5)o4)cc3)nn2)cc1 | > 100 µM |
| COc1cccc(/C=C/C(=O)N2CCCC(NC(=O)OC(C)(C)C)C2)c1 (stereo not shown) | > 50 µM |
| CCN(C)C(=O)Oc1ccc(CCC(=O)N2CCN(Cc3ccccc3)CC2)cc1OC | 12.2 µM |
| O=C(O)C(/C=C/c1c(Cl)cccc1Cl)=N\Nc1nc(-c2ccc(F)cc2)cs1 | 0.299 µM |
| CCN(C)C(=O)Oc1ccc(/C=C/C(=O)NC2CCN(Cc3ccccc3)CC2)cc1 | 1.8 µM |
| O=[N+]([O-])c1ccc(-c2nnc(-c3ccc(OCc4cn(Cc5ccc(Br)cc5)nn4)cc3)o2)cc1 | > 100 µM |
| COc1cc(/C=C/C(=O)NC2CCN(Cc3ccccc3)CC2)ccc1OC(=O)N(C)C | 5.2 µM |
| Fc1ccc(Cn2cc(COc3ccc(-c4nnc(-c5ccc(F)cc5)o4)cc3)nn2)cc1 | > 100 µM |
| CN(C)C(=O)Oc1ccc(/C=C/C(=O)NC2CCN(Cc3ccccc3)CC2)cc1 | 5.9 µM |
| COc1ccc(-c2nnc(-c3ccc(OCc4cn(Cc5ccc(C)cc5)nn4)cc3)o2)cc1 | > 100 µM |
| COc1ccccc1/C=C/C(=O)N1CCCC(NC(=O)OC(C)(C)C)C1 (stereo not shown) | > 50 µM |
| O=[N+]([O-])c1ccc(-c2nnc(-c3ccc(OCc4cn(Cc5ccc(Cl)cc5)nn4)cc3)o2)cc1 | > 100 µM |
| Cc1ccc(/C=C/C(=O)N2CCCC(NC(=O)OC(C)(C)C)C2)cc1 (stereo not shown) | > 50 µM |
